# Assay outcomes from PubChem.
# GRIN3A LBD mod – binders of NR3A ligand-binding domain, primary screen, biophysical, differential scanning fluorimetry, uHTS; Tm shift relative to glycine control, % at 25 µM; Glutamate receptor ionotropic, NMDA 3A (GRIN3A) ligand-binding domain; NR3A LBD differential scanning fluorimetry, Tm shift; 0% = protein alone, 100% = glycine-bound protein; AID 1259313, 2017; 340,000 compounds, 2.5% hits;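 active means melting temperature shift of at least 10% of the positive control shift, at one fixed dose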
# MPTP block – mitochondrial permeability transition pore inhibitors, primary screen, biochemical, isolated mouse mitochondria, absorbance; Ca2+ swelling absorbance, 30 min; inhibition, % at 10 µM; 360,000 compounds, 1.4% hits; AID 602449, 2012;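 active means inhibition of 50% or more, scaled per plate between neutral and stimulator controls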;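 further: 0% = DMSO wells given calcium and 100% = 1 mM EGTA wells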
# ADAM10 inh – human ADAM10 inhibitors, primary screen, biochemical, QFRET, HTS. Disintegrin and metalloproteinase domain-containing protein 10 (Homo sapiens), O14672. recombinant ADAM10, EDANS/DABCYL FRET peptide cleavage, 3 h. inhibition, % at 7 µM. 370,000 compounds, 0.62% hits. AID 720582, 2013;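 active means inhibition above a per-campaign cutoff equal to the mean of compounds falling between control-based bounds plus 3 SD, cut at about 20% in these data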;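 further: 0% = DMSO wells while the 100% control is not disclosed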
# SKN-1 inh – suppressors of acrylamide-induced Pgst-4::GFP reporter in worms, primary screen, SKN-1 inhibitor project, whole organism, uHTS, GFP/RFP fluorescence ratio, strain VP596; AID 624304, 2012; 360,000 compounds, 0.49% hits; inhibition, % at 21.8 µM; C. elegans VP596 Pgst-4::GFP/RFP ratio, 24 h;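 active means interference check ratio from 0.5 to 1.5 plus GFP to RFP signal ratio inhibition reaching or exceeding a fixed threshold, cut at about 30% in these data, passing the limit was not always enough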
# MT1-MMP act inh – blockers of MT1-MMP proenzyme processing, primary screen, HT1080 RFP-PRO-GFP cells, GFP/RFP fluorescence. Matrix metalloproteinase-14 (Homo sapiens), P50281. GFP/RFP ratio fluorescence, overnight; percent of plate control window, DMSO zero. GFP/RFP ratio change, % at 20 µM. 360,000 compounds, 0.061% hits. AID 651647, 2012;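 active means GFP/RFP ratio change of at least 30% with cell ATP level not reduced by more than half and red fluorescence within 50% of control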
#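 Read-out: GFP/RFP fluorescence ratio; Test system: RFP-PRO-GFP reporter HT1080 cells; Compound dosing: single-point 20 µM compound, 1% DMSO; Times: overnight compound exposure at 37 °C.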
# ADAM17 inh – ADAM17 inhibitors, primary screen, biochemical, QFRET. Disintegrin and metalloproteinase domain-containing protein 17 (Homo sapiens), P78536. recombinant ADAM17, EDANS/DABCYL FRET peptide cleavage. inhibition, % at 6.95 µM. 370,000 compounds, 0.83% hits. AID 720648, 2013;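 active means inhibition above the mean of compounds lying between control limits plus 3 SD, set per campaign, cut at about 8.5% in these data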;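 further: 0% = DMSO-only wells as the low control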
# Target sequence (P78536 215-824 limits assumed): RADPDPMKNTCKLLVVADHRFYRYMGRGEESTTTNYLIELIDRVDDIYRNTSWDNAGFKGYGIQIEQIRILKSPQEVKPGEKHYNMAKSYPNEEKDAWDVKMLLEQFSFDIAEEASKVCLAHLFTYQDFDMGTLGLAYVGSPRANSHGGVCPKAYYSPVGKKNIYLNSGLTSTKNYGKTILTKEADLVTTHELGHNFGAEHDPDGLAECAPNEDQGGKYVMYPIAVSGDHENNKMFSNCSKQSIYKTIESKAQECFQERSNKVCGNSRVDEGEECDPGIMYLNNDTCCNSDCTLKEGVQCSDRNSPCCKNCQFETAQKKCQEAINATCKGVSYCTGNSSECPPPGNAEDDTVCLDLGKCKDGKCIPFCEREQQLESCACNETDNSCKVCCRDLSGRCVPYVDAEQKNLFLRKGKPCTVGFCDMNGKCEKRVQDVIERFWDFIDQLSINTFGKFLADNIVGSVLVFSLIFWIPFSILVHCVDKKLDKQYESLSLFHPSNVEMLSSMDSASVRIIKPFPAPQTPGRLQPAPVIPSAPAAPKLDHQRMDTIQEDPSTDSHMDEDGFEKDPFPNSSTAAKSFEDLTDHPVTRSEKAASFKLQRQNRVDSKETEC
# ADAM10 confirm – human ADAM10 inhibitors, confirmation, biochemical, QFRET, triplicate; shares compounds with ADAM10 inh; ADAM10 QFRET peptide cleavage, EDANS fluorescence; inhibition, % at 6.95 µM; AID 743208, 2013; 2,100 compounds, 1% hits;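 active means inhibition above about 20% chosen separately for each screening run, limit read from the data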;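 further: 0% = DMSO wells and 100% = marimastat wells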
# ADAM17 counter – ADAM17 inhibitors, counter-screen for ADAM10 exosite inhibitor project, biochemical, QFRET, high throughput. shares compounds with ADAM10 inh. ADAM17 QFRET peptide cleavage, EDANS fluorescence. inhibition, % at 6.95 µM. 2,100 compounds, 0.5% hits;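 active means mean triplicate inhibition above the solvent-only control wells' mean plus 3 SD, cut at about 12% in these data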;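 further: 0% = DMSO wells and 100% = marimastat wells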
# ADAM10 counter – ADAM10 inhibitors, counter-screen for ADAM17 exosite inhibitor project, biochemical, FRET, human ADAM10. recombinant ADAM10, EDANS/DABCYL FRET peptide cleavage, 3 h. shares compounds with ADAM17 inh. 2,900 compounds, 47% hits. inhibition, % at 6.95 µM;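 active means mean inhibition over the triplicate runs exceeds the activity threshold set in the earlier primary screen, cut at about 20% in these data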;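 further: 0% = DMSO wells and 100% = marimastat wells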
# ADAM17 confirm – ADAM17 inhibitors, hit retest, confirmation, biochemical, QFRET peptide cleavage | recombinant ADAM17, EDANS/DABCYL QFRET peptide cleavage | AID 743257, 2014 | shares compounds with ADAM17 inh | 2,900 compounds, 65% hits | inhibition, % at 6.95 µM;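 active means mean inhibition across replicates above the hit cutoff set in the primary screen, cut at about 8.5% in these data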;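 further: 0% = DMSO wells and 100% = marimastat wells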
# Active calls of the source: *; · = no result shown. This is a sample that favours compounds with a hit; in the whole collection about 4.7% have one here.
SMILES,GRIN3A LBD mod,MPTP block,ADAM10 inh,SKN-1 inh,MT1-MMP act inh,ADAM17 inh,ADAM10 confirm,ADAM17 counter,ADAM10 counter,ADAM17 confirm
O=C(c1ccc([N+](=O)[O-])cc1[N+](=O)[O-])N1CCc2ccccc21,0,0,-1,13,2,0,·,·,·,·
CCOC(=O)C1=CCN(S(=O)(=O)c2ccccc2Cl)C1c1ccc(Cl)c(Cl)c1 (configuration not stated),·,0,21*,2,-1,15*,6,2,8,4
NC(=O)CCC1NC(=S)N(Cc2ccccc2)C1=O (configuration not stated),1,-1,-2,-2,0,-3,·,·,·,·
O=C(CNC(=O)c1[nH]cnc1C(=O)N[C@@H](Cc1ccccc1)C(=O)OCc1ccccc1)OCc1ccccc1,-6,2,22*,-7,2,8.8*,8,3,25*,15*
COc1ccc(S(=O)(=O)Nc2cc3c4c(oc3c3ccccc23)CC(C)(C)CC4=O)cc1,0,4,26*,35*,-26,9.1*,11,2,21*,11*
Cc1cc(O)c(-c2n[nH]c3c2C(c2cccc(O)c2)N(Cc2cccnc2)C3=O)cc1Cl (configuration not stated),5,11,22*,6,-1,9.6*,5,1,10,8
COc1ccc(OCC(O)CN2CCC(CN3C(=O)c4cccc5cccc(c45)C3=O)CC2)cc1 (configuration not stated),-2,19,-236,-12,-2,-71,·,·,·,·
Cc1ccc(S(=O)(=O)NC(C(=O)OCC(=O)NC(=O)c2cccn2C)C(C)C)cc1 (configuration not stated),1,0,5,-17,-1,7,·,·,·,·
C=CCC[C@@H](Cc1ccc(F)cc1)C(=O)OC[C@@H](Cc1c[nH]c2ccccc12)NC(=O)[C@H](CC=C)CC(=O)N(CCO)Cc1ccccc1,-3,-1,40*,-6,-14,17*,13,3,69*,26*
Cc1ccc(C(=O)OCc2ccc3c(c2)OCO3)cc1S(=O)(=O)N1CCCCC1,10,0,21*,-9,-8,13*,4,1,15,9.4*
Cc1ccnc(NC(=O)CCC(=O)N(CC(=O)NC2CCCCC2)Cc2ccccc2)c1,1,6,3,1,7,0,·,·,·,·
